In the library only some 1.2% were active in any assay of this set; here they are far more common.
CAL PDZ FP-1: inhibitors of human CAL PDZ peptide binding; purified CAL PDZ, TMR-peptide fluorescence polarization, 1 h; inhibition, % at 24.9 µM; 300,000 tested, 0.92% active; AID 602252;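 active = mean inhibition of at least 30% with at least half of replicates also reaching 30%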;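 note: 0% = DMSO neutral control and 100% = excess unlabeled competitor peptide PRC23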
CAL PDZ FP-2: blocks peptide binding to human CAL PDZ domain. purified CAL PDZ, TMR-peptide fluorescence polarization, 1 h. 330,000 tested, 0.02% active. inhibition, % at 20 µM;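 active = highest replicate inhibition of at least 40%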;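 note: plate controls were DMSO neutral control wells for no effect and unlabeled competitor peptide control wells for full effect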
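Material: tagged CAL PDZ domain; buffer or medium: 25 mM sodium phosphate pH 7.4, 150 mM NaCl, TCEP, IgG, Thesit; compound dosing: single point, 20 µM; schedule: 1 h incubation at room temperature before polarization reading; measured by: FP readout, S and P plane fluorescence; read-out basis: percent inhibition from loss of millipolarization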
ARNT TACC3 PPI: disruptors of human ARNT/TACC3 interaction; Q9Y6A5; AlphaScreen His-ARNT PAS-B/GST-TACC3 binding, luminescence; TACC3 fragment carries E629A point mutation; inhibition, % at 9.99 µM; 390,000 tested, 0.66% active;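 active = mean inhibition of replicates at least 50% and at least half of replicates each reaching 50%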;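 note: 0% = complete ARNT plus TACC3 wells and 100% = ARNT alone without TACC3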
ARNT Alpha ctr: interferes with AlphaScreen signal, flagging false ARNT-TACC3 hits | shares compounds with ARNT TACC3 PPI | His-ARNT PASB-GST AlphaScreen artifact counter-screen, luminescence | 1,200 tested, 50% active | AC50, µM (titrated, usually from 68 µM), for inactives: at the top dose activity change, negative = signal decrease;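 active = every separate test run was called active for a drop in luminescence, with AC50 within twice the top valid dose, actives reach about 71 µM in these data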
An asterisk follows results filed as active; nt = not tested or not shown; [ ] = remark or other dose.

SMILES	CAL PDZ FP-1	CAL PDZ FP-2	ARNT TACC3 PPI	ARNT Alpha ctr
CCOC(=O)N1CCN(c2c(NCc3cccs3)c(=O)c2=O)CC1	nt	-0.8	2.6	nt
O=C(CN1CC(=O)Oc2ccccc21)OCC(=O)c1ccc(Br)cc1	7.2	-0.4	71.5*	nt
Cc1onc(-c2ccccc2)c1C(=O)NC(=S)NNC(=O)c1ccccc1O	-0.6	0.5	58.5*	nt
C[C@H]1CN([C@@H](C)CO)C(=O)c2cc(-c3ccccc3F)cnc2O[C@H]1CN(C)C	nt	nt	0.9	nt
CCOc1ncccc1C(=O)OCC(=O)Nc1c(C)cccc1C	-5.6	-0.5	-1.5	nt
C[C@@H]1CCCCO[C@@H](CN(C)C(=O)Nc2ccc3c(c2)OCO3)[C@@H](C)CN([C@@H](C)CO)C(=O)c2cc(N(C)C)ccc2O1	nt	nt	53.9*	-22.8%[42 µM]
O=C(N/N=C/c1cc(Cl)ccc1O)c1cccnc1	-3.8	-1.9	57.7*	60µM*
Cc1cccc(CSc2cccc3cccnc23)c1	-5.7	-1.4	61.7*	13.1µM*
O=C(Nc1nnc(-c2cccs2)o1)c1ccc(S(=O)(=O)N2CCOCC2)cc1	1.7	-0.5	44.8*	34µM*
Cc1ccc(-c2nc3cnccn3c2Nc2ccc3c(c2)OCO3)o1	nt	1.6	1.9	nt
CCOc1ccc2c(c1)c(N=NC(N)=S)c(O)n2C	4.2	-0.2	9.5	nt
Cc1ccn2c(Nc3ccc4c(c3)OCO4)c(-c3ccccn3)nc2c1	0.3	-0.8	66.2*	nt
O=C(C[C@@H]1C[C@H]2c3cc(NC(=O)CC4CC4)ccc3O[C@H]2[C@@H](CO)O1)NCc1cccc(F)c1	nt	nt	0.7	nt
O=C(Nc1nnc(-c2ccncc2)o1)c1ccccc1F	-2.8	-0.1	1.1	nt
CO[C@H]1CN(C)C(=O)c2cc(NC(=O)NC3CCCCC3)ccc2OC[C@H](C)N(CC2CC2)C[C@@H]1C	nt	nt	57.0*	-2.6%[42 µM]
CC(=O)Nc1ccc(-c2cc(N)n(-c3ccccc3)n2)cc1	9.4	-0.7	4.2	nt
C[C@H](CO)N1C[C@H](C)[C@H](CN(C)Cc2ccc(C(=O)O)cc2)Oc2ncc(C3=CCCCC3)cc2C1=O	nt	nt	-5.9	nt
CNCc1cn2cc(Cl)ccc2n1	0.1	-0.5	66.8*	-8.2%
O=S(=O)(N[C@H]1CC[C@H](CCn2cc(-c3ccccn3)nn2)O[C@@H]1CO)c1cccc(F)c1	nt	nt	78.5*	34.2µM*
CC(=O)N(C)C[C@@H]1Oc2ncc(C#Cc3ccncc3)cc2C(=O)N([C@@H](C)CO)C[C@H]1C	nt	nt	-7.4	nt
Cc1ccc(-c2noc(C3CCCN(C(=O)c4ccccc4)C3)n2)o1 (stereo not given)	5.6	nt	-10.2	nt
OCCCNC(=S)Nc1ccc2nccnc2c1	nt	-0.9	40.9	nt
CCNC(=O)[C@@H]1[C@@H](CO)[C@@H]2Cn3c(ccc(-c4ccccc4F)c3=O)[C@H]1N2CCC(F)(F)F	nt	nt	1.4	nt
CO[C@H]1CN(C)C(=O)c2cc(NC(=O)c3ccccc3F)ccc2OC[C@@H](C)NC[C@H]1C	nt	nt	-0.5	nt
C[C@@H]1CCCCO[C@H](CN(C)Cc2ccncc2)[C@H](C)CN([C@H](C)CO)C(=O)c2cc(NC(=O)C3CCCCC3)ccc2O1	nt	nt	61.8*	-13.3%[42 µM]
SMILES	CAL PDZ FP-1	CAL PDZ FP-2	ARNT TACC3 PPI	ARNT Alpha ctr
C[C@H](CO)N1C[C@H](C)[C@H](CN(C)C(=O)Cc2ccccc2)OCCCC[C@H](C)Oc2ccc(NC(=O)Cc3ccccc3)cc2C1=O	nt	nt	0.7	nt
Cc1cc(NC(=O)CCC(=O)N(Cc2ccco2)C(C(=O)NC2CCCC2)c2ccccc2C)no1 (stereo not given)	-4.7	-0.2	1.0	nt
C[C@@H]1CN([C@@H](C)CO)C(=O)Cc2cc(NC(=O)Nc3ccc(F)cc3)ccc2O[C@H]1CN(C)Cc1ccc2c(c1)OCO2	nt	nt	3.6	nt
C[C@H](NC(=O)C[C@@H]1CC[C@@H](NC(=O)C2CC2)[C@H](CO)O1)c1ccccc1	nt	nt	4.3	nt
COc1c(O)cccc1/C=N/NC(=O)Cn1ccnc1C	4.2	0.6	61.2*	-24.5%
CCOC(=O)CSc1cccc2cccnc12	-1.1	-1.7	56.6*	9.31µM*
COCCNC(=O)C(=O)NNS(=O)(=O)c1ccc(Cl)cc1	nt	0.2	-3.7	nt
COCC(=O)N(C)C[C@H]1Oc2cc(C#CCC(C)C)ccc2S(=O)(=O)N([C@H](C)CO)C[C@H]1C	nt	nt	-4.6	nt
CC1CCc2cc(F)ccc2N1C(=O)c1cccnc1 (stereo not given)	0.5	-0.1	-2.1	nt
CCCNC(=O)N(C)C[C@@H]1Oc2cc(-c3ccc(C)cc3)ccc2S(=O)(=O)N([C@@H](C)CO)C[C@H]1C	nt	nt	12.6	nt
COc1ccccc1CN1C(=O)c2ccccc2[C@@]2(Cc3ccccc3N(CCN3CCOCC3)C2=O)[C@@H]1c1ccc(CO)cc1	nt	nt	-15.4	nt
C/C=C/c1ccc([C@H]2[C@@H](CO)N(Cc3ccccn3)[C@H]2CNC(C)=O)cc1	nt	nt	29.9*	-21.7%[38 µM]
O=C(Nc1nnc(C2=COCCO2)o1)c1cccc(Br)c1	nt	0.4	nt	nt
Cc1noc(C)c1NC(=O)Nc1ccc2c(c1)C(=O)N([C@H](C)CO)C[C@H](C)[C@@H](CN(C)C(=O)Nc1ccc3c(c1)OCO3)OCCCC[C@@H](C)O2	nt	nt	4.5	nt
COc1ccc(O)c(C(=O)c2cc(C#N)c(=O)n(-c3ccc(Cl)cc3)c2)c1	39.4*	-0.4	1.4	nt
O=[N+]([O-])c1ccc(N2CCOCC2)cc1SCc1ccco1	-1.9	-2.1	-2.5	nt
O=C(CCN1C(=O)c2cccnc2C1=O)NC1CCCCCC1	-2.0	-1.4	59.2*	-13.0%
Cc1ccc(Cl)cc1NC(=O)COC(=O)CN1C(=O)C2CCCCC2C1=O (stereo not given)	nt	-0.3	6.3	nt
C[C@@H](NC(=O)C[C@@H]1C[C@H]2c3cc(NC(=O)Nc4ccccc4F)ccc3O[C@H]2[C@@H](CO)O1)c1ccccc1	nt	nt	10.7	nt
CCNC(=O)C[C@H]1CC[C@H]2[C@@H](COC[C@H](O)CN2C(=O)Nc2ccc3c(c2)OCO3)O1	nt	nt	6.1	nt
COCCNc1nc2c(c(=O)n(Cc3ccccc3F)c(=O)n2C)n1C	-1.3	0.2	-2.5	nt
CC(=O)N1CCc2[nH]c3ccc(C)cc3c2C1	-3.2	-0.5	35.9*	-1.4%
O=C(C[C@H]1C[C@H]2c3cc(NS(=O)(=O)c4ccc(F)cc4)ccc3O[C@H]2[C@H](CO)O1)NCCc1ccccc1	nt	nt	-14.5	nt
O=C(N/N=C/C=C/c1ccco1)c1cnccn1	nt	-0.5	61.6*	-8.9%
O=C(CCS(=O)(=O)c1ccccc1)Nc1ccccn1	-4.9	-4.2	-8.6	nt
SMILES	CAL PDZ FP-1	CAL PDZ FP-2	ARNT TACC3 PPI	ARNT Alpha ctr
CC(NC(=O)COC(=O)c1ccc([N+](=O)[O-])o1)c1ccccc1 (stereo not given)	-1.8	0.6	29.3*	1.4%
CCCNC(=O)[C@H]1[C@H](CO)[C@H]2Cn3c(ccc(-c4ccccc4F)c3=O)[C@@H]1N2C(=O)CC	nt	nt	-4.1	nt
CCN(CC)S(=O)(=O)c1ccc(NN)nc1	0.0	-1.6	55.5*	45.2µM*
O=C(COc1ccc(Br)cc1)OCC(=O)N1CCOCC1	nt	-0.4	-26.5	nt
C[C@H]1CN([C@@H](C)CO)C(=O)Cc2cc(N(C)C)ccc2O[C@@H]1CN(C)S(=O)(=O)c1ccccc1	nt	nt	4.6	nt
COCCCN=Cc1c(-c2ccccc2)[nH]n(-c2nc3ccccc3s2)c1=O	-4.6	-4.3	57.6*	-31.0%
CCCC(=O)NC(c1ccccc1)c1ccc2cccnc2c1O (stereo not given)	nt	-0.1	61.0*	27.9µM*
COc1ccc(NC(=S)N(Cc2ccc(N(C)C)cc2)Cc2ccco2)cc1	-4.9	0.5	9.9	nt
